In ChEMBL document CHEMBL3046177, “Plant growth inhibitory activity of p-hydroxyacetophenones and tremetones from Chilean endemic Baccharis species and some analogous: a comparative study” (J Agric Food Chem, 2002):
Calls of active or inactive are those of the source. The rule behind the calls is not given here.

How the values were obtained:
[1] = tested on: Physalis ixocarpa; test: Phytotoxicity against Physalis ixocarpa assessed as inhibition of seed respiration during germination after 72 hr; type: functional, organism-based; conditions: read-out: I50
Procedure, shortened: (§1)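 Oxygen uptake of germinating seeds measured polarographically with a Clark-type electrode at 25 °C in a nonilluminated cell over 5 and 10 min, at several compound concentrations. Expressed as percent of control (100%). Three experiments; RI50 from Probit analysis.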

[2] = tested on: Trifolium pratense; test: Phytotoxicity against Trifolium pratense (red clover) assessed as inhibition of root development during seeding stage after 120 hr; type: functional, organism-based; conditions: read-out: I50
Procedure, shortened: (§2)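 Petri-dish seedling assay on filter paper wetted with test solution (MeOH < 1%), 28 °C in the dark. Coleoptile/hypocotyl and root lengths of all germinated seeds measured after 120 h, then plants dried to constant weight at 40 °C. Three replicates; 50% inhibitory concentrations by Probit analysis of percent inhibition versus concentration.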

[3] = tested on: Trifolium pratense; test: Phytotoxicity against Trifolium pratense (red clover) assessed as inhibition of shoot development during seeding stage after 120 hr; type: functional, organism-based; conditions: read-out: I50; procedure, shortened: as §2
[4] = tested on: Physalis ixocarpa; test: Phytotoxicity against Physalis ixocarpa assessed as inhibition of root development during seeding stage after 120 hr; type: functional, organism-based; conditions: read-out: I50; procedure, shortened: as §2
[5] = tested on: Physalis ixocarpa; test: Phytotoxicity against Physalis ixocarpa assessed as inhibition of shoot development during seeding stage after 120 hr; type: functional, organism-based; conditions: read-out: I50; procedure, shortened: as §2
[6] = tested on: Lactuca sativa; test: Phytotoxicity against Lactuca sativa (lettuce) assessed as inhibition of root development during seeding stage after 120 hr; type: functional, organism-based; conditions: read-out: I50; procedure, shortened: as §2
[7] = tested on: Lactuca sativa; test: Phytotoxicity against Lactuca sativa (lettuce) assessed as inhibition of shoot development during seeding stage after 120 hr; type: functional, organism-based; conditions: read-out: I50; procedure, shortened: as §2
[8] = tested on: Lolium multiflorum; test: Phytotoxicity against Lolium multiflorum (Italian ryegrass) assessed as inhibition of root development during seeding stage after 120 hr; type: functional, organism-based; conditions: read-out: I50; procedure, shortened: as §2
[9] = tested on: Lolium multiflorum; test: Phytotoxicity against Lolium multiflorum (Italian ryegrass) assessed as inhibition of shoot development during seeding stage after 120 hr; type: functional, organism-based; conditions: read-out: I50; procedure, shortened: as §2
[10] = tested on: Trifolium pratense; test: Phytotoxicity against Trifolium pratense (red clover) assessed as inhibition of seed germination after 48 hr; type: functional
Procedure, shortened: (§3)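 Seeds of uniform size on Whatman No.1 filter paper in 85 mm Petri dishes, wetted with 8 or 10 mL deionized water or test solution (MeOH < 1%); controls got matching water/methanol. Sealed, incubated at 28 °C in the dark, scored at 48 h intervals; germination = 1 mm radicle extrusion. Three replicates.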

[11] = Antioxidant activity assessed as inhibition of bleaching of water soluble crocin measured every 5 min by spectrophotometric analysis; type: functional
Procedure, shortened: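 Aqueous mixture of 10 µM crocin, 1 mM t-BuOOH and 0.5 M t-BuOH with serial dilutions of test compound, placed under UV254 light; crocin bleaching (absorbance decrease) and fluorescence emission at 440 and 470 nm followed every 5 min. Three experiments, mean ± SEM.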

[12] = tested on: Spinacia oleracea; test: Inhibition of ATP synthesis in Spinacia oleracea (spinach) chloroplasts; type: functional
Procedure, shortened: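 Spinach thylakoids in 100 mM sorbitol, 5 mM MgCl2, 10 mM KCl, 1 mM Na+-tricine, pH 8, with 50 µM methyl viologen as Hill-reaction electron acceptor. Illuminated at 20 °C through 1% CuSO4 filter. ATP synthesis measured titrimetrically.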

[13] = tested on: Spinacia oleracea; test: Inhibition of H+ uptake in Spinacia oleracea (spinach) chloroplasts; type: functional; conditions: for IC50: read-out: I50
Procedure, shortened: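 Spinach thylakoids (from isolated chloroplasts, in sorbitol/tricine/MgCl2/NaCl buffer, pH 7.8) in 100 mM sorbitol, 5 mM MgCl2, 10 mM KCl, 1 mM Na+-tricine, pH 8, with 50 µM methyl viologen. Illuminated at 20 °C through 1% CuSO4 filter. H+ uptake recorded as pH rise from 8.0 to 8.1 with combination microelectrode on expanded scale.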

[14] = tested on: Phaseolus vulgaris; test: Inhibition of mitochondrial respiration in Phaseolus vulgaris root mitochondria assessed as reduction of oxygen uptake; type: functional; conditions: read-out: I50
Procedure, shortened: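 Mitochondria from roots of 72 h dark-grown (28 °C) bean seedlings, Percoll-gradient purified, 0.3-0.5 mg protein (Bradford) per run; integrity checked with HCN. Compounds in 0.5% methanol added after a constant state 3 rate with […] was reached. O2 uptake by Clark electrode; control is mitochondria with 0.5% MeOH. Three experiments; I50 by Probit.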

[15] = tested on: Trifolium pratense; test: Phytotoxicity against Trifolium pratense (red clover) assessed as inhibition of seed respiration during germination after 72 hr; type: functional, organism-based; conditions: read-out: I50; procedure, shortened: as §1
[16] = tested on: Lactuca sativa; test: Phytotoxicity against Lactuca sativa (lettuce) assessed as inhibition of seed respiration during germination after 72 hr; type: functional, organism-based; conditions: read-out: I50; procedure, shortened: as §1
[17] = tested on: Lolium multiflorum; test: Phytotoxicity against Lolium multiflorum (Italian ryegrass) assessed as inhibition of seed respiration during germination after 72 hr; type: functional, organism-based; conditions: read-out: I50; procedure, shortened: as §1
[18] = tested on: Physalis ixocarpa; test: Phytotoxicity against Physalis ixocarpa assessed as inhibition of seed germination after 48 hr; type: functional; procedure, shortened: as §3
[19] = tested on: Lactuca sativa; test: Phytotoxicity against Lactuca sativa (lettuce) assessed as inhibition of seed germination after 48 hr; type: functional; procedure, shortened: as §3
[20] = tested on: Lolium multiflorum; test: Phytotoxicity against Lolium multiflorum (Italian ryegrass) assessed as inhibition of seed germination after 48 hr; type: functional; procedure, shortened: as §3
[21] = tested on: Radical scavenging activity; test: Antioxidant activity assessed as DPPH free radical scavenging activity after 30 min by TLC autographic assay; type: functional; conditions: in the assay text read “spectrophotometric assay” for “TLC autographic assay”; read-out: I50

Compound CC(=O)c1ccc(O)cc1 [4-HYDROXYACETOPHENONE] has an IC50 [1] of 52.9 µM, an IC50 [2] of 29.5 µM and an IC50 [3] of 34.4 µM. It also gave an IC50 [4] of 10.8 µM, an IC50 [5] of 10.8 µM and an IC50 [6] of 45.5 µM. It also gave an IC50 [7] of 48.5 µM, an IC50 [8] of 19 µM and an IC50 [9] of 17.1 µM. The GI50 [10] was 28.5 µM, the inhibition [11] was “Active” and the inhibition [12] was “Dose-dependent effect”. The inhibition [13] was “Dose-dependent effect”, the IC50 [13] was 74.5 µM and the IC50 [14] was 121 µM. For the same compound, the IC50 [15] was 53 µM, the IC50 [16] was 43 µM and the IC50 [17] was 41 µM. For the same compound, the GI50 [18] was 15 µM, the GI50 [19] was 45.3 µM and the GI50 [20] was 14.4 µM.

CC(=O)c1ccc2c(c1)CC(C1(C)CO1)O2 (stereo not given) [10,11-EPOXY TREMETONE] showed an IC50 [1] of 57.5 µM, an IC50 [2] of 16.2 µM and an IC50 [3] of 14.3 µM. The IC50 [4] was 15.7 µM, the IC50 [5] was 5.8 µM and the IC50 [6] was 33.8 µM. For the same compound, the IC50 [7] was 33 µM, the IC50 [8] was 72.6 µM and the IC50 [9] was 65.9 µM. The GI50 [10] was 22.3 µM, the IC50 [21] was 62.6 µM and the inhibition [11] was “Active”. The inhibition [12] was “Dose-dependent effect”, the inhibition [13] was “Dose-dependent effect” and the IC50 [13] was 40.7 µM. The IC50 [14] was 109 µM, the IC50 [15] was 49.1 µM and the IC50 [16] was 58 µM. For the same compound, the IC50 [17] was 67.9 µM, the GI50 [18] was 19.2 µM and the GI50 [19] was 36.1 µM. For the same compound, the GI50 [20] was 65.6 µM.

For C=C(C)[C@H]1Cc2c(ccc(C(C)=O)c2O)O1 [4-HYDROXY TREMETONE], the IC50 [1] was 28.7 µM, the IC50 [2] was 46.3 µM and the IC50 [3] was 47.6 µM. The IC50 [4] was 12.7 µM, the IC50 [5] was 15.2 µM and the IC50 [6] was 16.7 µM. The IC50 [7] was 19 µM, the IC50 [8] was 22.3 µM and the IC50 [9] was 26.2 µM. The GI50 [10] was 17.8 µM, the IC50 [21] was 53.2 µM and the inhibition [11] was “Active”. For the same compound, the inhibition [12] was “Dose-dependent effect”, the inhibition [13] was “Dose-dependent effect” and the IC50 [13] was 20.4 µM. It also gave an IC50 [14] of 45 µM, an IC50 [15] of 22 µM and an IC50 [16] of 27 µM. For the same compound, the IC50 [17] was 39 µM, the GI50 [18] was 16.6 µM and the GI50 [19] was 21 µM. It also gave a GI50 [20] of 25.5 µM.
